Experimental data pooled from the literature.
Each line is one published result; the experiments were not run side by side.
MPO: Myeloperoxidase (MPO, Homo sapiens, UniProt P05164)
SLC6A2: Sodium-dependent noradrenaline transporter (SLC6A2, Homo sapiens, UniProt P23975)

SMILES	target	test	test system	setting	measurement	value
COc1ccc(Cl)cc1-c1cc(=O)[nH]c(=S)n1CC(N)=O	MPO	enzyme activity, inhibitor, fluorescence		0.5556 µM	inhibition	87.6%
N#CC[C@@]12C[C@@H]1[C@@H](n1cnc3c(NCc4cccc(Cl)c4)nc(C#Cc4ccc(Cl)s4)nc31)[C@H](O)[C@@H]2O	SLC6A2	ligand displacement, radioligand		10 µM	inhibition	76%
CC(C)OCCn1c(=S)[nH]c(=O)c2[nH]ccc21	MPO	enzyme activity, inhibitor		0.3125 µM	remaining activity	67.4%
OC[C@@]12C[C@@H]1[C@@H](n1cnc3c(Nc4ccccc4)nc(I)nc31)[C@H](O)[C@@H]2O	SLC6A2	ligand displacement, radioligand		10 µM	inhibition	5%
C1=C/COCc2cc(ccc2OCCN2CCCC2)Nc2nccc(n2)-c2cccc(c2)COC/1	Tyrosine-protein kinase Fgr (FGR, Homo sapiens, UniProt P09769)	cell-free assay		0.1 µM	remaining signal	96%
CCCCC(=O)Nc1ccc(-c2ccc3ncn(CCC)c(=O)c3c2)cn1	Peripheral plasma membrane protein CASK (CASK, Homo sapiens, UniProt O14936)	binding, competition with immobilised ligand		0.5 µM	remaining binding	100%
N#CC[C@@]12C[C@@H]1[C@@H](n1cnc3c(NCCCCCCc4ccccc4)nc(I)nc31)[C@H](O)[C@@H]2O	SLC6A2	transporter uptake, inhibitor, radiometric	HEK293	10 µM	inhibition	0%
Cc1cc(O)c(-c2ccc([C@@H](C)CN(C)C)cc2)c2c1[nH]c(=O)c1sccc12	STE20/SPS1-related proline-alanine-rich protein kinase (STK39, Homo sapiens, UniProt Q9UEW8)	enzyme activity, inhibitor		0.1 µM	inhibition	13.6%
NC/C(=C\F)COc1cccc(Cn2c(=S)[nH]c(=O)c3[nH]cnc32)c1	MPO	enzyme activity, inhibitor, fluorescence		1.4 nM	inhibition	17.2%
CNc1nc(I)nc2c1ncn2[C@H]1[C@H](O)[C@H](O)[C@]2(CC#N)C[C@H]12	SLC6A2	ligand displacement, radioligand		10 µM	inhibition	-6%
CC(=O)N[C@@H](C)c1cc(Cl)ccc1C1CCN(C(=O)[C@@H]2CN(C(C)(C)C)C[C@H]2c2ccc(F)cc2F)CC1	Melanocortin receptor 4 (MC4R, Homo sapiens, UniProt P32245)	cAMP, agonist			Emax	104%
CC(C)[C@@H](CN1CCc2ccccc2C1)NC(=O)c1cccc(-c2cccnc2)c1	Kappa-type opioid receptor (Oprk1, Mus musculus, UniProt P33534)	ligand displacement, radioligand		10 µM	inhibition	74.3%
COc1ccc2oc(-c3ccc4nc(N)oc4c3)c/c(=N\c3ccccc3NC(=O)CCN)c2c1	Fibroblast growth factor receptor 1 (FGFR1, Homo sapiens, UniProt P11362)	binding		1 µM	remaining binding	94%
